# HKDC1 inhibitor = blocks human hexokinase HKDC1 activity; 0.16% of 340,000 active; recombinant HKDC1, G6PDH/diaphorase resazurin coupled fluorescence; Q2TB90; inhibition, % at 20 µM;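 active = inhibition above about 35% when tested at 20 µM, limit read from the data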;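 also: plate controls were DMSO wells with enzyme for no effect and DMSO wells lacking enzyme for full effect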
#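 Test system: HK5 enzyme. Quantity: 5 µg/mL HK5 final. Reagent: glucose and ATP substrates. Schedule: 90 min reaction incubation at room temperature, dark. Technique: resazurin-to-resorufin fluorescence via G6PDH and diaphorase coupling, 525/613 nm. Control set: DMSO wells with and without enzyme mix.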
# ATG4B inhibitor = inhibitors of human ATG4B cysteine protease; inhibition, % at 8.33 µM; 0.51% of 340,000 active; ATG4B cleavage of LC3-PLA2, NBD-HPC fluorescence, 1 h; Q9Y4P1; in the data active = inhibition above about 40%
# Target sequence (Q9Y4P1 whole entry, looked up): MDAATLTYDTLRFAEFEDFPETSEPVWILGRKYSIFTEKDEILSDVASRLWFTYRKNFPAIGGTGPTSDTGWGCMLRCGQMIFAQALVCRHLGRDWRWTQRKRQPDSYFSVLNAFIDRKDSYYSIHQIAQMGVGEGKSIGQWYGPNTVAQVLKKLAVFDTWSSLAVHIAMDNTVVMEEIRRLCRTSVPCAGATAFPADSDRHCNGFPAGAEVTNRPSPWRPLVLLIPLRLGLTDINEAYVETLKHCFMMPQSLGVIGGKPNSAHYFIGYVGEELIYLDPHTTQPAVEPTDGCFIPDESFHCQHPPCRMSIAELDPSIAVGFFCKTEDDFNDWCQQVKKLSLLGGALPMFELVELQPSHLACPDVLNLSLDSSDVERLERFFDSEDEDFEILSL
# HDAC3 inhib = inhibitors of human histone deacetylase 3 | O15379 | recombinant HDAC3, fluorogenic peptide/trypsin coupled, fluorescence | inhibition, % at 8.3 µM | 0.15% of 320,000 active | AID 2718; in the data active = inhibition above about 26%, passing the limit was not always enough; inconclusive = no clear call, values can overlap the other calls
# AI-2 QS modul = Vibrio harveyi AI-2 quorum sensing modulation; 0.4% of 300,000 active; Vibrio harveyi JMH597 AI-2 luminescence/OD600 ratio, 9 h; stronger effect = lower value; strain lacks LuxN and CqsS sensors; 0 = neutral-control median; activity change, % at 7.5 µM; in the data active = activity change below about -75%, passing the limit was not always enough; inconclusive = no clear call, values can overlap the other calls;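 also: luminescence divided by OD600 gain over 9 h not by final OD600 alone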
# LANA-H2B inh = blocks KSHV LANA binding to histone H2A/H2B | Q9QR71 | cell-free LANA-H2A/H2B peptide, fluorescence polarization | inhibition, % (no concentration beside the values) | 0.6% of 320,000 active | AID 2629; in the data active = inhibition mostly above about 10%, no sharp cut-off; inactive = mostly below about 6.7%
# Bfl-1 A1 inh = inhibitors of the anti-apoptotic protein A1, read as caspase activation; MEF A1-2A-BIM cells, Caspase-Glo 3/7 luminescence, 3 h; percent of clofoctol response, vehicle zero; caspase activation, % (no concentration beside the values); 0.066% of 330,000 active; AID 2462;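 active = over half of replicate activation scores above 10%, or exactly half above 10 with the replicate mean above 10; inconclusive = replicate mean below 10 yet half the replicates above 10; inactive = over half of replicates below 10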
# ATG4B confirm = confirmation of human ATG4B inhibitors. shares compounds with ATG4B inhibitor. ATG4B protease fluorescent substrate cleavage assay. inhibition, % at 8.33 µM. 92% of 320 active. AID 504757; in the data active = inhibition above about 39%
# PLA2 counter = PLA2 (human) inhibition in ATG4B counter-screen; inhibition, % at 8.33 µM; purified PLA2, NBD-C6-HPC fluorescence, 45 min; shares compounds with ATG4B inhibitor; 66% of 1,600 active; AID 588402; in the data active = inhibition above about 50%
# Target sequence (P04054 whole entry, looked up): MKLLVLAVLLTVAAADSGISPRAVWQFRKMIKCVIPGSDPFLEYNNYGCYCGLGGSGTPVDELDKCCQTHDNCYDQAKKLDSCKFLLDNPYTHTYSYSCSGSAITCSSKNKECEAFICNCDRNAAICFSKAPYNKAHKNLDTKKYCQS
# Starred values were filed as active, the others as inactive; ? = inconclusive; · = not tested or not shown. This is a sample that favours compounds with a hit; in the whole collection about 1.8% have one here.
SMILES,HKDC1 inhibitor,ATG4B inhibitor,HDAC3 inhib,AI-2 QS modul,LANA-H2B inh,Bfl-1 A1 inh,PLA2 counter,others
COC(=O)C(Cc1ccc(OC(=O)c2ccccc2C)cc1)N1Cc2ccccc2C1=O (stereo not given),4.6,71.7*,-3.8,28.4,-3.1,0.4,76.5*,
Fc1ccc(CNC(=S)NCc2cccc(Cl)c2)cc1,-1.8,79.4*,6.4,-13.4,7.8,1.1,85.6*,
Cc1ccc([N+](=O)[O-])cc1NC(=S)NC(=O)C(C)(C)C,-3.0,1.6,8.1,34.4,-0.3,0.4,·,
C=CCC[C@@H](Cc1ccc(F)cc1)C(=O)OC[C@H](Cc1c[nH]c2ccccc12)NC(=O)[C@@H](CC=C)CC(=O)N[C@@H](CO)Cc1ccccc1,-0.9,-7.8,-3.2,·,-0.6,0.1,·,
CC(C)c1ccc(NC(=O)NCc2ccc(F)cc2)cc1,15.4,60.8*,9.5,13.9,-1.2,-0.9,67.2*,
O=c1c2cc(Br)ccc2nc(-c2cccc(C(F)(F)F)c2)n1O,-0.6,2.4,0.7,34.7,5.4,-0.1,·,
CCc1nc(N2CCN(C(=S)NCCCOC)CC2)c2c3c(sc2n1)CCCC3,7.8,72.3*,8.1,2.2,-4.9,0.9,79.6*,
C(=N\Nc1nc(N2CCCC2)nc(N2CCCC2)n1)/c1ccncc1,-2.3,-6.1,7.3,1.9,3.4,0.1,·,
Cc1ccc(NS(=O)(=O)c2cc([N+](=O)[O-])ccc2NNC(=S)Nc2cccc(Cl)c2)c(C)c1,-12.2,88.2*,-9.7,36.7,0.3,0.2,101.1*,
CCCc1nc2c(=O)n(C)c(=O)nc-2n(C)n1,3.3,77.3*,·,·,·,·,-0.1,ATG4B confirm=28.9
O=C(c1ccc2ccccc2n1)N1CCN(c2ccccc2)CC1,0.2,-4.6,-2.1,15.0,1.1,0.3,·,
CCOc1cc(/C=C2\SC(=O)N(CC(=O)Nc3ccccc3F)C2=O)cc([N+](=O)[O-])c1O,14.3,42.5*,3.0,10.0,-1.6,-0.2,2.6,ATG4B confirm=58.8*
O=C(COC(=O)c1cnccn1)c1ccc(-c2ccccc2)cc1,-1.7,1.7,-0.1,19.9,-1.1,-0.2,·,
COC(=O)c1ccc(C(=O)N2CCCC(Nc3ccc(C(C)C)cc3)C2)nc1 (stereo not given),5.8,42.1*,1.6,5.9,0.0,-2.0,42.3,ATG4B confirm=78.3*
Cc1nc(-c2ccccc2)sc1-c1n[nH]c(=S)n1C,-0.9,0.3,11.2,32.8,1.7,-0.4,·,
O=S(=O)(NCCc1ccccc1)c1ccc(Br)s1,-1.8,7.0,5.1,-53.9,-2.7,0.2,·,
Cc1cc(C)nc(Sc2ccc(C=O)cc2[N+](=O)[O-])n1,1.5,-1.5,-3.5,-7.9,5.2,1.5,·,
CC1=CC(C)(C)N2C(=O)C3(NCCc4c3[nH]c3ccccc43)c3cc(C)cc1c32 (stereo not given),-2.3,58.0*,0.1,17.4,-8.3,1.5,69.4*,
CCCCC1=CC2=CC(=O)C(C)(OC(=O)CCc3ccccc3)C(=O)C2=CO1 (stereo not given),15.9,41.6*,2.5,2.0,-2.7,-0.4,68.9*,
Cc1c(NS(=O)(=O)c2cccc(C(=O)NCc3ccco3)c2)c(=O)n(-c2ccccc2)n1C,0.9,-4.6,·,·,·,·,·,
OC(c1cc(-c2cccc(Cl)c2)nc2ccccc12)C1CCCCN1 (stereo not given),-4.3,42.5*,·,·,·,·,65.8*,
CCOc1ccc(NCc2ccccc2OCc2cccc(F)c2)cc1,10.1,46.0*,13.9,6.8,1.3,-0.1,35.5,ATG4B confirm=59.6*
CC12COC3(C(=O)Nc4ccccc4)CC1CCC32C (stereo not given),1.2,-2.0,-2.2,-4.0,-1.2,0.7,·,
Cc1onc(-c2c(Cl)cccc2Cl)c1C(=O)c1c[nH]c(C(=O)NCC2CCCO2)c1 (stereo not given),0.1,-7.8,·,13.8,·,0.4,·,
COc1ccc(NS(=O)(=O)c2cc([N+](=O)[O-])ccc2NN=Cc2ccccc2OCC(=O)O)cc1,4.0,-39.2,12.1,·,6.9,0.0,·,
SMILES,HKDC1 inhibitor,ATG4B inhibitor,HDAC3 inhib,AI-2 QS modul,LANA-H2B inh,Bfl-1 A1 inh,PLA2 counter,others
C[C@H](CO)N1C[C@H](C)[C@@H](CN(C)Cc2ccc(C(=O)O)cc2)Oc2c(cccc2N(C)C)C1=O,-3.1,-11.1,-2.5,·,2.7,-0.7,·,
O=C1NC(=O)/C(=C/c2ccccc2OCc2ccccc2)S1,6.1,46.0*,3.0,23.7,-3.3,0.7,53.2*,
COc1ccc(S(=O)(=O)N2CCOCC2)cc1NC(=O)/C=C/c1ccc(F)cc1,-16.4,-14.2,·,·,·,·,·,
CCC(=O)N1CCN(c2nc(CC)nc3sc4c(c23)CCCC4)CC1,-4.9,54.1*,7.1,17.3,-0.5,0.5,63.9*,
COC1=CC(=O)C(O)=C(CCCCCCC/C=C/CCCCCCCC2=C(O)C(=O)C=C(OC)C2=O)C1=O,31.1,51.7*,-0.1,18.6,7.3,-0.4,78.4*,
CCc1ccc2c(c1)C(=O)c1ccccc1C2=O,13.1,19.0,6.7,15.7,4.2,-7.1,·,
COc1ccc(CC(=O)N(C)C2CCCCC2)cc1S(=O)(=O)N1CCOCC1,-0.4,-4.3,-2.4,10.6,-4.9,-0.1,·,
COc1cc(/C=C/C(=O)O)cc(S(=O)(=O)Nc2cc(Cl)c(Cl)cc2Cl)c1OC,1.9,41.1*,5.0,17.2,-0.1,0.2,7.3,ATG4B confirm=52.1*
S=C(NCc1ccccc1)NCC1COc2ccccc2O1 (stereo not given),-4.9,52.8*,6.3,-25.8,-0.5,0.3,61.1*,
COCCCNC(=S)N1CCN(c2nc3ccccc3s2)CC1,-9.8,-10.0,-1.3,-0.2,3.0,-1.1,·,
COc1ccc(NC(=S)NNc2ccc([N+](=O)[O-])cc2S(=O)(=O)Nc2ccc(C)cc2C)cc1,5.9,42.7*,0.2,27.2,3.3,?,57.2*,
COC(=O)C(Cc1ccc(OC(=O)c2ccccc2Cl)cc1)N1Cc2ccccc2C1=O (stereo not given),-1.2,82.6*,0.6,18.3,1.4,-4.5,86.2*,
NC(=O)/C(=C\c1ccccc1)NC(=O)/C=C/c1ccccc1,-4.7,45.6*,3.9,17.4,1.0,0.7,37.8,ATG4B confirm=75.5*
COc1ccc2cc(C=NS(=O)(=O)c3ccc(C)cc3)n(C)c2c1,12.6,83.0*,2.8,·,-5.5,0.5,74.7*,
O=C(O)c1ccc(NCc2cccnc2)cc1,-5.7,-0.3,3.5,18.8,4.7,0.8,·,
O=C(/C=C/c1ccc(Cl)cc1Cl)N1CCN(c2ccc([N+](=O)[O-])c(N3CCOCC3)c2)CC1,-1.4,-0.1,·,42.9,·,1.0,·,
CC(C)C(NC(=O)c1ccccc1F)C(=O)NCc1ccc(S(=O)(=O)N2CCOCC2)cc1 (stereo not given),0.0,1.2,·,·,·,·,·,
O=C(NCc1cccc(Cl)c1)c1ccc(S(=O)(=O)Nc2cccc(C(F)(F)F)c2)cc1,-10.4,57.7*,1.3,38.3,-1.0,-0.1,59.9*,
